In one test the test system is SW480. Nature of the test: Cytotoxicity against human SW480 cells after 72 hrs by MTT assay. In kind it is functional, cell-based. As to conditions: SW480, 72 h. In outline: (§1)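 Human colon cancer cells kept in DMEM with 10% FBS, 5% CO2, 37 °C, no antibiotics. About 3.0 × 10^4 cells per well, grown to 40% confluence, then exposed to compounds in DMSO for 72 h. MTT (5 mg/mL stock) added 4 h, formazan solubilized, absorbance at 570 nm. Octuplicate wells, mean and SD; IC50 by linear regression.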
In general terms: Tetrazolium assays rely on reduction of a dye to a coloured formazan, in cell work by metabolically active cells.

In the next test the test system is HCT-116. Nature of the test: Cytotoxicity against human HCT116 cells after 72 hrs by MTT assay. In kind it is functional, cell-based. As to conditions: HCT-116, 72 h. In outline: as §1
The test system of test [1] is Radical scavenging activity. Nature of the test: Antioxidant activity assessed as DPPH radical scavenging activity after 30 mins. In kind it is functional. In outline:
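Test samples in DMSO mixed with 300 µM ethanolic DPPH, incubated 37 °C for 30 min, absorbance read at 515 nm. Final test concentrations typically 1-50 µg/mL. Percent inhibition relative to DMSO-treated control; IC50 = concentration scavenging 50% of DPPH radicals.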

Consider four compounds from ChEMBL document CHEMBL1146555, “Bioactive novel polyphenols from the fruit of Manilkara zapota (Sapodilla)” (J Nat Prod, 2003).

Structures are written as SMILES.

`O=C(/C=C/c1ccc(O)c(O)c1)O[C@@H]1C[C@](O)(C(=O)O)C[C@@H](O)[C@H]1OC(=O)c1cc(O)c(O)c(O)c1`: the concentration for half-maximal inhibition (IC50) with SW480 was 134 µM; in the test with HCT-116, 154 µM; in test [1], 23.5 µM.
The like results for `O=C(/C=C/c1ccc(O)c(O)c1)O[C@@H]1C[C@](O)(C(=O)O)C[C@@H](O)[C@H]1O` [CHLOROGENIC ACID] were, in that order, 353 µM, 367 µM and 39.5 µM.
In the case of `O=C(O[C@@H]1Cc2c(O)cc(O)cc2O[C@@H]1c1cc(O)c(O)c(O)c1)c1cc(O)c(O)c(O)c1` [EPIGALOCATECHIN GALLATE], the figures for the IC50 with SW480 and in the test on HCT-116 were 195 µM and 161 µM, respectively.
As for `COC(=O)[C@]1(O)C[C@@H](O)[C@@H](OC(=O)c2cc(O)c(O)c(O)c2)[C@H](OC(=O)/C=C/c2ccc(O)c(O)c2)C1`, the values for the IC50 (with SW480; in the test with HCT-116; in test [1]) were 160 µM, 190 µM and 12.9 µM, respectively.

Usually IC50 stands for the concentration that gives 50% inhibition.
